Assay results: ChEMBL document CHEMBL1146134, “Synthesis and antifungal activity of 6-hydroxycinnolines” (2006)
In brackets after ≈: the same amount, converted by molar mass.

What was measured:
Assay type in all cases: functional
[1] = tested on: Candida tropicalis; assay: Antifungal activity against Candida tropicalis KCCM 50662
Outline: (§1)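 Twofold broth dilution MIC in modified Sabouraud dextrose broth. Inoculum approximately 1 × 10⁵ cells/mL. Final agent concentrations ranged 0.2 to 100. Incubated at 37 °C and read after 1 day. MIC determined against 5-fluorocytosine as standard.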

[2] = tested on: Pichia kudriavzevii; assay: Antifungal activity against Candida krusei KCCM 11655; outline: as §1
[3] = tested on: Aspergillus niger; assay: Antifungal activity against Aspergillus niger KCTC 1231
Outline: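 MIC by twofold serial dilution in modified Sabouraud dextrose broth, with roughly 1 × 10⁵ cells/mL inoculum. Final test concentrations ranged 0.2 to 100. Plates held at 37 °C and read after 2 days. 5-Fluorocytosine served as reference agent.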

[4] = tested on: Candida albicans; assay: Antifungal activity against Candida albicans KCCM 50235; outline: as §1
[5] = tested on: Cryptococcus neoformans; assay: Antifungal activity against Cryptococcus neoformans KCCM 50564
Outline: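 Growth inhibition measured as MIC by twofold broth dilution in modified Sabouraud dextrose broth. Inoculum near 1 × 10⁵ cells/mL. Final agent concentrations spanned 0.2 to 100. 5-Fluorocytosine was run as standard.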

| MIC [1] [µg/mL] | MIC [2] [µg/mL] | MIC [3] [µg/mL] | MIC [4] [µg/mL] | MIC [5] [µg/mL] | SMILES |
| --- | --- | --- | --- | --- | --- |
| 50 (≈ 139 µM) | 25 (≈ 69.6 µM) | 50 (≈ 139 µM) | 50 (≈ 139 µM) | 50 (≈ 139 µM) | COC(=O)C(C#N)C1=C(Sc2cccc(F)c2)C(=O)C(C)=C(C)C1=O (stereo not given) |
| 50 (≈ 177 µM) | 25 (≈ 88.7 µM) | 6.3 (≈ 22.4 µM) | > 50 | 25 (≈ 88.7 µM) | COC(=O)c1c(N)nnc2c(C)c(C)c(O)c(Cl)c12 |
| 50 (≈ 146 µM) | 50 (≈ 146 µM) | 50 (≈ 146 µM) | 50 (≈ 146 µM) | 12.5 (≈ 36.6 µM) | COC(=O)C(C#N)C1=C(Sc2ccccc2)C(=O)C(C)=C(C)C1=O (stereo not given) |
| 25 (≈ 67.7 µM) | 3.2 (≈ 8.66 µM) | 25 (≈ 67.7 µM) | > 50 | 6.3 (≈ 17.1 µM) | COC(=O)c1c(N)nnc2c(C)c(C)c(O)c(Sc3ccc(C)cc3)c12 |
| > 50 | 50 (≈ 141 µM) | > 50 | > 50 | 50 (≈ 141 µM) | COC(=O)C(C#N)C1=C(Sc2ccc(C)cc2)C(=O)C(C)=C(C)C1=O (stereo not given) |
| > 50 | > 50 | > 50 | > 50 | 1.6 (≈ 4.33 µM) | COC(=O)c1c(N)nnc2c(C)c(C)c(O)c(Sc3cccc(C)c3)c12 |
| > 50 | 1.6 (≈ 4.5 µM) | > 50 | > 50 | 50 (≈ 141 µM) | COC(=O)C(C#N)C1=C(Sc2cccc(C)c2)C(=O)C(C)=C(C)C1=O (stereo not given) |
| 50 (≈ 134 µM) | 25 (≈ 67 µM) | 1.6 (≈ 4.28 µM) | > 50 | 6.3 (≈ 16.9 µM) | COC(=O)c1c(N)nnc2c(C)c(C)c(O)c(Sc3cccc(F)c3)c12 |
| 50 (≈ 187 µM) | 25 (≈ 93.4 µM) | 25 (≈ 93.4 µM) | 50 (≈ 187 µM) | 6.3 (≈ 23.5 µM) | COC(=O)C(C#N)C1=C(Cl)C(=O)C(C)=C(C)C1=O (stereo not given) |
| 25 (≈ 65.2 µM) | 3.2 (≈ 8.34 µM) | 12.5 (≈ 32.6 µM) | > 50 | 1.6 (≈ 4.17 µM) | COC(=O)c1c(N)nnc2c(C)c(C)c(O)c(Sc3ccc(C)c(C)c3)c12 |
| 25 (≈ 70.3 µM) | 6.3 (≈ 17.7 µM) | 12.5 (≈ 35.2 µM) | > 50 | 1.6 (≈ 4.5 µM) | COC(=O)c1c(N)nnc2c(C)c(C)c(O)c(Sc3ccccc3)c12 |
| 50 (≈ 135 µM) | > 50 | 50 (≈ 135 µM) | 50 (≈ 135 µM) | > 50 | COC(=O)C(C#N)C1=C(Sc2ccc(C)c(C)c2)C(=O)C(C)=C(C)C1=O (stereo not given) |

| SMILES | MIC [1] [µg/mL] | MIC [2] [µg/mL] | MIC [3] [µg/mL] | MIC [4] [µg/mL] | MIC [5] [µg/mL] |
| --- | --- | --- | --- | --- | --- |
| Nc1nc(=O)[nH]cc1F [FLUCYTOSINE] | 12.5 (≈ 96.8 µM) | 6.3 (≈ 48.8 µM) | 12.5 (≈ 96.8 µM) | 6.3 (≈ 48.8 µM) | 12.5 (≈ 96.8 µM) |
